pIC50, pKd: −log10 of the molar value. In brackets after ≈: the same amount, converted by molar mass. Activity calls are given as the source filed them. The calls are words filed in the database; no cut-off is given here.
How the values were obtained:
[1] = target: T1, 3-oxoacyl-[acyl-carrier-protein] synthase 2 (Staphylococcus aureus) (UniProt Q5TKS0); assay: Binding affinity to His6-tagged Staphylococcus aureus FabF expressed in Escherichia coli BL21 (DE3) assessed as decrease in melting temperature at 10 uM by SYPRO orange based differential scanning fluorimetry
T1 sequence (whole entry): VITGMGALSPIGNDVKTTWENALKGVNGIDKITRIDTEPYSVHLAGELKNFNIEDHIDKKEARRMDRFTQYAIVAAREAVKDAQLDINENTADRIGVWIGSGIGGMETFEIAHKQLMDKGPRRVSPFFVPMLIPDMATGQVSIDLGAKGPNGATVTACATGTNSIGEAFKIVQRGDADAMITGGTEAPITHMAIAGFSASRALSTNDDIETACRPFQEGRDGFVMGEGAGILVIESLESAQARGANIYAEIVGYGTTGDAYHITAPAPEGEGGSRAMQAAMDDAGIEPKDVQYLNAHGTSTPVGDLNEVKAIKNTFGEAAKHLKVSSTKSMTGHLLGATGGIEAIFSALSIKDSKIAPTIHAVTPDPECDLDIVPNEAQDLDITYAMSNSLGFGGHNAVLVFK
Outline: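 S. aureus FabF melting curves were measured by DSF in 20 mM HEPES, 180 mM NaCl, pH 7.5, a buffer selected by screening seven buffers. ΔTm was derived from the melting-temperature shift caused by ligand; n = 4.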

Staphylococcus aureus [2] = assay: Antibacterial activity against methicillin resistant Staphylococcus aureus infected in C57BL/6J mouse model of peritonitis assessed as mouse survival by measuring number of mouse at 10 mg/kg, ip administered at 1 and 5 hrs post infection relative to control; format: functional
Outline: (§1)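 Female C57BL/6J mice infected intraperitoneally with 1.5–2.0 × 10^7 CFU MRSA in 5% w/v hog gastric mucin; n = 5 per group; intraperitoneal treatment at 10 mg/kg at 1 and 5 h post-infection; vancomycin 10 mg/kg as control; survival and kidney bacterial load recorded.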

Escherichia coli [3] = assay: Binding affinity to His6-tagged Escherichia coli FabH expressed in Escherichia coli BL21 (DE3) assessed as decrease in melting temperature at 10 uM by SYPRO orange based differential scanning fluorimetry
Outline: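 Purified E. coli FabH melting curves were recorded with and without ligand by thermal-shift fluorometry in 1.0 M Tris-HCl, pH 6.8, a buffer chosen from seven screened. ΔTm was taken from the Tm shift; n = 4.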

Staphylococcus aureus [4] = assay: Antibacterial activity against methicillin sensitive Staphylococcus aureus assessed as inhibition of bacterial growth measured after 16 hrs by agar plate dilution method; format: functional
Outline: (§2)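 Clinical MSSA and MRSA strains isolated from local hospitals; MIC determined by plate dilution; data from at least two independent experiments.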

Staphylococcus aureus [5] = assay: Antibacterial activity against Staphylococcus aureus ATCC 29213 assessed as inhibition of bacterial growth measured after 16 hrs by agar plate dilution method; format: functional
Outline: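 MIC determined by plate dilution against the reference strain; values from at least two independent experiments.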

Staphylococcus aureus [6] = assay: Antibacterial activity against methicillin resistant Staphylococcus aureus infected in C57BL/6J mouse model of peritonitis assessed as bacterial load in kidney at 10 mg/kg, ip administered at 1 and 5 hrs post infection; format: functional, organism-based; outline: as §1
Staphylococcus aureus [7] = assay: Antibacterial activity against methicillin resistant Staphylococcus aureus assessed as inhibition of bacterial growth measured after 16 hrs by agar plate dilution method; format: functional; outline: as §2
Staphylococcus aureus [8] = assay: Antibacterial activity against methicillin, fusidic-acid, macrolide resistant and lincomycin, telithromycin, cipro-bay susceptible Staphylococcus aureus assessed as bacterial growth inhibition; format: functional
Staphylococcus aureus [9] = assay: Antibacterial activity against macrolide, lincomycin, telithromycin resistant and cipro-bay susceptible, methicillin-resistant Staphylococcus aureus assessed as bacterial growth inhibition; format: functional
Staphylococcus aureus [10] = assay: Antibacterial activity against methicillin resistant and macrolide, lincomycin, telithromycin, cipro-bay susceptible Staphylococcus aureus assessed as bacterial growth inhibition; format: functional
Staphylococcus aureus [11] = assay: Antibacterial activity against methicillin, macrolide, lincomycin, telithromycin, cipro-bay resistant Staphylococcus aureus assessed as bacterial growth inhibition; format: functional
Escherichia coli [12] = assay: Binding affinity to His6-tagged Escherichia coli FabF C163Q mutant expressed in Escherichia coli BL21 (DE3) assessed as change in enthalpy measured after 200 sec by isothermal titration calorimetry
Outline: (§3)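 Ligands were dissolved in PBS (10 mM, pH 7.4) and titrated into E. coli FabF(C163Q) in the same buffer. Protein was at 12 or 14 μM and ligand at 250 μM. Thermodynamic parameters (ΔH, ΔS, ΔG, Kd, n) were calculated from the heat of binding. Runs were done at least three times; one representative run was used.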

Staphylococcus aureus [13] = assay: Antibacterial activity against methicillin resistant Staphylococcus aureus assessed as inhibition of bacterial growth measured after 18 hrs in presence of 10% human serum by resazurin dye based broth dilution assay; format: functional
Escherichia coli [14] = assay: Binding affinity to His6-tagged Escherichia coli FabF C163Q mutant expressed in Escherichia coli BL21 (DE3) assessed as stoichiometry ratio measured after 200 sec by isothermal titration calorimetry; outline: as §3
Staphylococcus aureus [15] = assay: Inhibition of Staphylococcus aureus FabH A81V mutant assessed as bacterial growth inhibition measured after 18 hrs by resazurin dye based broth dilution assay
Outline: (§4)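 S. aureus strains carrying point mutations in the FabH active site; MIC determined by broth dilution; data from at least two independent experiments.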

Staphylococcus aureus [16] = assay: Inhibition of Staphylococcus aureus FabH A81V/A111T mutant assessed as bacterial growth inhibition measured after 18 hrs by resazurin dye based broth dilution assay; outline: as §4
Escherichia coli [17] = assay: Binding affinity to His6-tagged Escherichia coli FabF C163Q mutant expressed in Escherichia coli BL21 (DE3) assessed Gibbs free energy change measured after 200 sec by isothermal titration calorimetry; outline: as §3
Escherichia coli [18] = assay: Antibacterial activity against Escherichia coli harboring delta tolC mutant assessed as inhibition of bacterial growth measured after 16 hrs by agar plate dilution method; format: functional
Staphylococcus aureus [19] = assay: Antibacterial activity against methicillin resistant Staphylococcus aureus infected in C57BL/6J mouse model of peritonitis assessed as mouse survival when infected with 2.5x10^7 CFU bacteria at 10 mg/kg, ip administered at 1 and 5 hrs post infection; format: functional, organism-based
Outline: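 Female C57BL/6J mice given a higher intraperitoneal MRSA inoculum of 2.5 × 10^7 CFU; intraperitoneal treatment at 1 and 5 h post-infection; survival recorded.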

[20] = Binding affinity to His6-tagged Escherichia coli FabF C163Q mutant expressed in Escherichia coli BL21 (DE3) assessed as binding constant measured after 200 sec by isothermal titration calorimetry; outline: as §3
Staphylococcus aureus [21] = assay: Antibacterial activity against methicillin resistant Staphylococcus aureus infected in C57BL/6J mouse model of peritonitis assessed as mouse survival at 10 mg/kg, ip administered at 1 and 5 hrs post infection; format: functional, organism-based; outline: as §1
Escherichia coli [22] = assay: Binding affinity to His6-tagged Escherichia coli FabF C163Q mutant expressed in Escherichia coli BL21 (DE3) assessed as change in entropy measured after 200 sec by isothermal titration calorimetry; outline: as §3
Enterococcus faecalis = assay: Antibacterial activity against Enterococcus faecalis ATCC 29212 assessed as inhibition of bacterial growth measured after 16 hrs by agar plate dilution method; format: functional
[23] = Inhibition of Staphylococcus aureus FabH
[24] = Inhibition of Staphylococcus aureus FabB/FabF

## C=CCSC1=C[C@]23CCC(C[C@H]2[C@](C)(CCC(=O)Nc2c(O)ccc(C(=O)O)c2O)C1=O)C(=C)C3 (single isomer, unassigned)
[1]
  Activity: Active
Staphylococcus aureus [2]
  Activity: 80%
Escherichia coli [3]
  Activity: Active
Staphylococcus aureus [4]
  MIC: 1 mg/L (≈ 2.01 µM)
Staphylococcus aureus [5]
  MIC: 2 mg/L (≈ 4.02 µM)
Staphylococcus aureus [6]
  Activity: Active
Staphylococcus aureus [7]
  MIC: 1 mg/L (≈ 2.01 µM)

## C=C1[C@H]2CC[C@@]3(C=CC(=O)[C@@](C)(CCC(=O)Nc4c(O)ccc(C(=O)O)c4O)[C@@H]3C2)[C@H]1O [PLATENCIN A3]
Staphylococcus aureus [8]
  MIC: 8 mg/L (≈ 18.1 µM)
Staphylococcus aureus [9]
  MIC: 8 mg/L (≈ 18.1 µM)
Staphylococcus aureus [10]
  MIC: 8 mg/L (≈ 18.1 µM)
Staphylococcus aureus [11]
  MIC: 8 mg/L (≈ 18.1 µM)

## C=C1C[C@@]23C=CC(=O)[C@@](C)(CCC(=O)Nc4c(O)ccc(C(=O)O)c4O)[C@@H]2C[C@@H]1CC3 [PLATENCIN]
Escherichia coli [12]
  deltaH: -11.9 kJ/mol
[1]
  Activity: Active
Staphylococcus aureus [13]
  MIC: 8 mg/L
Escherichia coli [14]
  Ratio: 1.12
Escherichia coli [3]
  Activity: Active
Staphylococcus aureus [15]
  MIC: > 32 mg/L
Staphylococcus aureus [16]
  MIC: 32 mg/L (≈ 75.2 µM)
Staphylococcus aureus [4]
  MIC: 1 mg/L (≈ 2.35 µM)
Escherichia coli [17]
  deltaG: -43 kJ/mol
Staphylococcus aureus [5]
  MIC: 1 mg/L (≈ 2.35 µM)
Escherichia coli [18]
  MIC: 4 mg/L (≈ 9.4 µM)
Staphylococcus aureus [19]
  Activity: inactive
Staphylococcus aureus [6]
  Activity: Active
[20]
  pKd: 7.57
Staphylococcus aureus [21]
  Activity: Active
Staphylococcus aureus [7]
  MIC: 1 mg/L (≈ 2.35 µM)
Escherichia coli [22]
  -TdeltaS: -31.1 kJ/mol
Enterococcus faecalis
  MIC: 2 mg/L (≈ 4.7 µM)
[23]
  pIC50: 5.04
[24]
  pIC50: 5.34

From ChEMBL document CHEMBL4765495, “Semisynthesis and Biological Evaluation of Platencin Thioether Derivatives: Dual FabF and FabH Inhibitors against MRSA” (ACS Med Chem Lett, 2021)
